# Reference: ChEMBL document CHEMBL4118269 (J Med Chem, 2018)
# Biological target: Lanosterol 14-alpha demethylase (Candida albicans (strain SC5314 / ATCC MYA-2876) (Yeast), UniProt P10613)
# Test: Inhibition of Candida albicans CYP51 assessed as reduction in [3-3H]lanosterol 14alpha-demethylation at 0.75 uM preincubated for 60 secs followed by NADPH addition measured after 60 mins by RP-HPLC analysis relative to control
# Settings: 1 h
# In short: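 C. albicans CYP51 expressed in E. coli and purified, 0.5 μM, with 1.0 μM rat NADPH-P450 reductase, dilauroylphosphatidylcholine and isocitrate dehydrogenase/isocitrate regeneration in 50 mM potassium phosphate pH 7.2, 10% glycerol, 0.1% Triton X-100. Substrate 25 μM final; inhibitor:enzyme:substrate 1.5:1:50. 37 °C, started with 100 μM NADPH. Sterols extracted with EtOAc, radio-HPLC. Triplicate, mean ± SD.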
# Lanosterol 14-alpha demethylase (Candida albicans (strain SC5314 / ATCC MYA-2876) (Yeast), UniProt P10613), sequence (P10613 whole entry): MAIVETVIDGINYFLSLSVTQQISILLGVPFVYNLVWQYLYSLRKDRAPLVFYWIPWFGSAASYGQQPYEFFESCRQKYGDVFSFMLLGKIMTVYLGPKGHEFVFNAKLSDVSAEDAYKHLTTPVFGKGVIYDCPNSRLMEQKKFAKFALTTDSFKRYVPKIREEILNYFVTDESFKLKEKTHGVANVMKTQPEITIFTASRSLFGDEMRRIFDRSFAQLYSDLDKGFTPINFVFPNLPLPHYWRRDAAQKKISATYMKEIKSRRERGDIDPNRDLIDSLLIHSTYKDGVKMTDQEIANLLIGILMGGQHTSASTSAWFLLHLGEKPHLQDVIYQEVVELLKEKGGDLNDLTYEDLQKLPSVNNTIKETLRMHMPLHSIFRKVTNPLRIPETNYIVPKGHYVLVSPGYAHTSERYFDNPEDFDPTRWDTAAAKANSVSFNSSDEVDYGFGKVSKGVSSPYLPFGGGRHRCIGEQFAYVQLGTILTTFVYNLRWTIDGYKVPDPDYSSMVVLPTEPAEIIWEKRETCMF
row,Compound,inhibition at 0.75 µM [%]
1,O=C(N[C@@H](Cn1ccnc1)c1ccc(Cl)cc1Cl)c1ccc(-c2nnc(-c3cc(F)cc(-c4ncncc4F)c3)o2)cc1,92
2,O=C(N[C@@H](Cn1ccnc1)c1ccc(Cl)cc1Cl)c1ccc(-c2nnc(-c3ccc(OCC(F)(F)F)cc3F)o2)cc1,94

# Biological target: Lanosterol 14-alpha demethylase (Aspergillus) (UniProt B8NUK6+Q9P8R0+G4WW85)
# Test: Inhibition of Aspergillus fumigatus CYP51 assessed as reduction in [3-3H]eburicol 14alpha-demethylation at 0.75 uM preincubated for 60 secs followed by NADPH addition measured after 60 mins by RP-HPLC analysis relative to control
# Settings: not given
# In short: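 E. coli-expressed, purified CYP51 (0.5 μM) with rat NADPH-P450 reductase (1.0 μM), 100 μM dilauroylphosphatidylcholine, isocitrate dehydrogenase/isocitrate NADPH regeneration, in 50 mM K phosphate pH 7.2 with 10% glycerol and 0.1% Triton X-100. [3-3H]eburicol 25 μM final, inhibitor 0.75 μM final (1.5:1:50 inhibitor:enzyme:substrate), 37 °C. Started with 100 μM NADPH, 60 min, EtOAc extraction, radio-HPLC. Percent inhibition, triplicate, mean ± SD.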
row,Compound,inhibition [%]
1,O=C(N[C@@H](Cn1ccnc1)c1ccc(Cl)cc1Cl)c1ccc(-c2nnc(-c3cc(F)cc(-c4ncncc4F)c3)o2)cc1,57
2,O=C(N[C@@H](Cn1ccnc1)c1ccc(Cl)cc1Cl)c1ccc(-c2nnc(-c3ccc(OCC(F)(F)F)cc3F)o2)cc1,82

# Test system: not listed separately
# Test: Lipophilicity, log P of the compound
# Format: physicochemical
# Settings: octanol/water
row,Compound,logP
1,O=C(N[C@@H](Cn1ccnc1)c1ccc(Cl)cc1Cl)c1ccc(-c2nnc(-c3cc(F)cc(-c4ncncc4F)c3)o2)cc1,5.05
2,O=C(N[C@@H](Cn1ccnc1)c1ccc(Cl)cc1Cl)c1ccc(-c2nnc(-c3ccc(OCC(F)(F)F)cc3F)o2)cc1,5.58

# Biological target: T1, Lanosterol 14-alpha demethylase (Aspergillus, UniProt B8NUK6+G4WW85+Q9P8R0)
# T1 sequence (B8NUK6 whole entry): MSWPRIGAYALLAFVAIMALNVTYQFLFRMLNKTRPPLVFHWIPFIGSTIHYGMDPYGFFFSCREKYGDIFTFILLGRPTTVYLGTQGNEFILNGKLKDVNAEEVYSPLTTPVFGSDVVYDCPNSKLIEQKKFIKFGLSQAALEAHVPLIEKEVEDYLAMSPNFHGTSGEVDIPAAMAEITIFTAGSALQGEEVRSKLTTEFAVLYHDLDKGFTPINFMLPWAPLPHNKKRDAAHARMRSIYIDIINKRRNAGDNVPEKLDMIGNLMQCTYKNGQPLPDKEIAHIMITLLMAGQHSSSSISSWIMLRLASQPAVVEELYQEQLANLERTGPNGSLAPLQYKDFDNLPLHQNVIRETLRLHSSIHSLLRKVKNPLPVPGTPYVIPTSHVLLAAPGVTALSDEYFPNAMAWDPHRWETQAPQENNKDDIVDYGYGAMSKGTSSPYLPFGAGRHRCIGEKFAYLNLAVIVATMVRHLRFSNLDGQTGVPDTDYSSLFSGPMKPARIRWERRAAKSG
# T1 sequence (Q9P8R0 whole entry): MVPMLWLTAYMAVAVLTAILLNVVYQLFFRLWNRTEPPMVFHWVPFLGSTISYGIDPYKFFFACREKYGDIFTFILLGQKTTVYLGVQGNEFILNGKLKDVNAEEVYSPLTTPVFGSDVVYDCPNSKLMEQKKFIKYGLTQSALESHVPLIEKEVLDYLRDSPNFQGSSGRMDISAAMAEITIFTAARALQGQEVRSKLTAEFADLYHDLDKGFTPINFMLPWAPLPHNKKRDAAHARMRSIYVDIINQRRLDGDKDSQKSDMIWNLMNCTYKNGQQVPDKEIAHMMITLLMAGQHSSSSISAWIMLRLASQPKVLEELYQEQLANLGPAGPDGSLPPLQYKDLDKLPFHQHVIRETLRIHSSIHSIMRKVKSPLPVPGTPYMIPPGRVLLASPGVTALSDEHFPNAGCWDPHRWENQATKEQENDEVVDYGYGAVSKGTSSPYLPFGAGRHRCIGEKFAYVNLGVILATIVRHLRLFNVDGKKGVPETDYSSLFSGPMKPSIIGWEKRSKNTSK
# T1 sequence (G4WW85 whole entry): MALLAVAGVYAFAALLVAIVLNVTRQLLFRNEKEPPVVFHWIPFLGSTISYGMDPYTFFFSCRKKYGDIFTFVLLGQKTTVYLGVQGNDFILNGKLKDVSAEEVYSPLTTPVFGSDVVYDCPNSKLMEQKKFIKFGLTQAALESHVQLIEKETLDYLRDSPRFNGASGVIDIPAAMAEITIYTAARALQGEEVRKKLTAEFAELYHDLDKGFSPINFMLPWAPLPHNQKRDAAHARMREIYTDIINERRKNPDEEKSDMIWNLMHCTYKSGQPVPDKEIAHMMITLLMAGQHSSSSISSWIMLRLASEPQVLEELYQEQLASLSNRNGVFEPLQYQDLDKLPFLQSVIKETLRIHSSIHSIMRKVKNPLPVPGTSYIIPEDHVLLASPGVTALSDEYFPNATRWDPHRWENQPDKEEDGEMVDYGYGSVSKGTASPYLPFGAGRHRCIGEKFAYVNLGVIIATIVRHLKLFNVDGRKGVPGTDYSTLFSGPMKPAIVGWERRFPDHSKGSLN
# Test: Binding affinity to Aspergillus fumigatus CYP51 by spectral titration method
# Settings: read-out: Kd(app)
# In short: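 Purified CYP51 at 0.5 μM in 5 cm path cuvettes, titrated from 0.2 mM DMSO stocks over 0.1–0.8 μM ligand. Type II red shift of the Soret band (417 to 424 nm) followed as ΔA (Amax−Amin) in difference spectra. Kd obtained by fitting to the quadratic tight-binding equation using total ligand and enzyme concentrations.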
row,Compound,Kd [nM]
1,O=C(N[C@@H](Cn1ccnc1)c1ccc(Cl)cc1Cl)c1ccc(-c2nnc(-c3cc(F)cc(-c4ncncc4F)c3)o2)cc1,132
2,O=C(N[C@@H](Cn1ccnc1)c1ccc(Cl)cc1Cl)c1ccc(-c2nnc(-c3ccc(OCC(F)(F)F)cc3F)o2)cc1,20

# Test system: not listed separately
# Test: Half life in human liver microsomes at 1 uM preincubated for 5 mins followed by NADPH addition measured up to 45 mins by LC-MS/MS analysis
# Format: ADME, microsome
# Settings: 0.75 h
# In short: (§1)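 Pooled liver microsomes (0.5 mg/mL; male CD-1 mouse, male Sprague Dawley rat, or mixed-gender human) with 1 μM compound in 100 mM potassium phosphate pH 7.4, 3 mM MgCl2, 37 °C with shaking. 5 min preincubation, then 1 mM NADPH. Aliquots at 0, 3, 7, 15, 25, 45 min quenched in cold CH3CN with carbamazepine internal standard, then LC/MS/MS. Triplicate; T1/2 = ln2/k from the slope of ln % remaining versus time.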
row,Compound,t1/2 [h]
1,O=C(N[C@@H](Cn1ccnc1)c1ccc(Cl)cc1Cl)c1ccc(-c2nnc(-c3cc(F)cc(-c4ncncc4F)c3)o2)cc1,1.4
2,O=C(N[C@@H](Cn1ccnc1)c1ccc(Cl)cc1Cl)c1ccc(-c2nnc(-c3ccc(OCC(F)(F)F)cc3F)o2)cc1,1.27

# Test system: not listed separately
# Test: Half life in CD-1 mouse liver microsomes at 1 uM preincubated for 5 mins followed by NADPH addition measured up to 45 mins by LC-MS/MS analysis
# Format: ADME, microsome
# Settings: 0.75 h
# In short: as §1
row,Compound,t1/2 [h]
1,O=C(N[C@@H](Cn1ccnc1)c1ccc(Cl)cc1Cl)c1ccc(-c2nnc(-c3cc(F)cc(-c4ncncc4F)c3)o2)cc1,0.867
2,O=C(N[C@@H](Cn1ccnc1)c1ccc(Cl)cc1Cl)c1ccc(-c2nnc(-c3ccc(OCC(F)(F)F)cc3F)o2)cc1,1.03

# Test system: Aspergillus fumigatus
# Test: Antifungal activity against Aspergillus fumigatus 1022 after 48 hrs by CLSI M38-A2 protocol based assay
# Format: functional
# Settings: Aspergillus fumigatus, 1022, 48 h; read-out: MIC100
row,Compound,MIC [µg/mL]
1,O=C(N[C@@H](Cn1ccnc1)c1ccc(Cl)cc1Cl)c1ccc(-c2nnc(-c3cc(F)cc(-c4ncncc4F)c3)o2)cc1,0.48
2,O=C(N[C@@H](Cn1ccnc1)c1ccc(Cl)cc1Cl)c1ccc(-c2nnc(-c3ccc(OCC(F)(F)F)cc3F)o2)cc1,0.19

# Test system: Aspergillus fumigatus
# Test: Antifungal activity against Aspergillus fumigatus 32820 after 48 hrs by CLSI M38-A2 protocol based assay
# Format: functional
# Settings: Aspergillus fumigatus, 32820, 48 h; read-out: MIC100
row,Compound,MIC [µg/mL]
1,O=C(N[C@@H](Cn1ccnc1)c1ccc(Cl)cc1Cl)c1ccc(-c2nnc(-c3cc(F)cc(-c4ncncc4F)c3)o2)cc1,0.19
2,O=C(N[C@@H](Cn1ccnc1)c1ccc(Cl)cc1Cl)c1ccc(-c2nnc(-c3ccc(OCC(F)(F)F)cc3F)o2)cc1,0.06

# Test system: Aspergillus fumigatus
# Test: Antifungal activity against Aspergillus fumigatus MYA626 after 48 hrs by CLSI M38-A2 protocol based assay
# Format: functional
# Settings: MYA626, 48 h, read-out: MIC100
row,Compound,MIC [µg/mL]
1,O=C(N[C@@H](Cn1ccnc1)c1ccc(Cl)cc1Cl)c1ccc(-c2nnc(-c3cc(F)cc(-c4ncncc4F)c3)o2)cc1,0.78
2,O=C(N[C@@H](Cn1ccnc1)c1ccc(Cl)cc1Cl)c1ccc(-c2nnc(-c3ccc(OCC(F)(F)F)cc3F)o2)cc1,0.39

# Test system: not listed separately
# Test: in vitro
# Settings: human, liver microsomes
row,Compound,"CLint scaled at 0.75 h, 1 µM [mL/min/kg]"
1,O=C(N[C@@H](Cn1ccnc1)c1ccc(Cl)cc1Cl)c1ccc(-c2nnc(-c3cc(F)cc(-c4ncncc4F)c3)o2)cc1,14.9
2,O=C(N[C@@H](Cn1ccnc1)c1ccc(Cl)cc1Cl)c1ccc(-c2nnc(-c3ccc(OCC(F)(F)F)cc3F)o2)cc1,16.5

# Test system: not listed separately
# Test: in vitro
# Settings: human, liver microsomes
# Remark: another data set of the same source
row,Compound,"CLhep predicted at 0.75 h, 1 µM [mL/min/kg]"
1,O=C(N[C@@H](Cn1ccnc1)c1ccc(Cl)cc1Cl)c1ccc(-c2nnc(-c3cc(F)cc(-c4ncncc4F)c3)o2)cc1,8.37
2,O=C(N[C@@H](Cn1ccnc1)c1ccc(Cl)cc1Cl)c1ccc(-c2nnc(-c3ccc(OCC(F)(F)F)cc3F)o2)cc1,9.24

# Test system: not listed separately
# Test: in vitro
# Settings: Sprague-Dawley, rat, liver microsomes
row,Compound,"CLint scaled at 0.75 h, 1 µM [mL/min/kg]"
1,O=C(N[C@@H](Cn1ccnc1)c1ccc(Cl)cc1Cl)c1ccc(-c2nnc(-c3cc(F)cc(-c4ncncc4F)c3)o2)cc1,27
2,O=C(N[C@@H](Cn1ccnc1)c1ccc(Cl)cc1Cl)c1ccc(-c2nnc(-c3ccc(OCC(F)(F)F)cc3F)o2)cc1,64

# Test system: not listed separately
# Test: in vitro
# Settings: Sprague-Dawley, rat, liver microsomes
# Remark: another data set of the same source
row,Compound,"CLhep predicted at 0.75 h, 1 µM [mL/min/kg]"
1,O=C(N[C@@H](Cn1ccnc1)c1ccc(Cl)cc1Cl)c1ccc(-c2nnc(-c3cc(F)cc(-c4ncncc4F)c3)o2)cc1,19.5
2,O=C(N[C@@H](Cn1ccnc1)c1ccc(Cl)cc1Cl)c1ccc(-c2nnc(-c3ccc(OCC(F)(F)F)cc3F)o2)cc1,34

# Test system: not listed separately
# Test: in vitro
# Settings: CD-1, mouse, liver microsomes
row,Compound,"CLint scaled at 0.75 h, 1 µM [mL/min/kg]"
1,O=C(N[C@@H](Cn1ccnc1)c1ccc(Cl)cc1Cl)c1ccc(-c2nnc(-c3cc(F)cc(-c4ncncc4F)c3)o2)cc1,104
2,O=C(N[C@@H](Cn1ccnc1)c1ccc(Cl)cc1Cl)c1ccc(-c2nnc(-c3ccc(OCC(F)(F)F)cc3F)o2)cc1,88

# Test system: not listed separately
# Test: in vitro
# Settings: CD-1, mouse, liver microsomes
# Remark: another data set of the same source
row,Compound,"CLhep predicted at 0.75 h, 1 µM [mL/min/kg]"
1,O=C(N[C@@H](Cn1ccnc1)c1ccc(Cl)cc1Cl)c1ccc(-c2nnc(-c3cc(F)cc(-c4ncncc4F)c3)o2)cc1,48.3
2,O=C(N[C@@H](Cn1ccnc1)c1ccc(Cl)cc1Cl)c1ccc(-c2nnc(-c3ccc(OCC(F)(F)F)cc3F)o2)cc1,44
